From PubChem
Most compounds without a hit are left out; they make up all but 5.3% or so of the library.
Beta apoptosis = beta cell apoptosis inhibition; protection from apoptosis, % (test concentration not listed); AID 435005; 300,000 tested, 0.8% active; INS-1E cytokine-induced death, ATP luminescence, 48 h; percent of positive-control rescue, neutral wells zero;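 active = Every replicate reaches about 75%, or at least half do and their mean reaches it too, limit read from the data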;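 note: 0% = cytokine-treated negative control wells and 100% = positive control rescue; higher means more ATP so stronger rescue from cytokine killing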
Calb FLC = C. albicans growth modulation with fluconazole; C. albicans CaCi-2 (fluconazole-resistant clinical isolate) + fluconazole, Alamar Blue growth, 48 h; growth inhibition, % (test concentration not listed); 300,000 tested, 0.57% active; AID 1979;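 active = growth inhibition above about 58% in most replicates, limit read from the data, passing the limit was not always enough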;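 note: all wells also contain fluconazole at 8 µg/ml as a sub-toxic cotreatment; 0% = median of DMSO wells and 100% = median of geldanamycin control wells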
CSC inhib = blocks cancer stem cells; cancer stem cell-like cells viability, luminescence; inhibition, % at 7.5 µM; 300,000 tested, 1.1% active; in the data active = inhibition above about 75%; tested in HMLE shEcad cells
T cruzi repl = blocks replication of Trypanosoma cruzi; AID 1885; inhibition, % (no concentration beside the values); T. cruzi beta-gal in NIH3T3, luminescence, 90 h; 300,000 tested, 1.4% active;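 active = mean inhibition across valid replicates above about 55%, limit read from the data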;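 note: signal also drops with host cell toxicity which is not excluded here; 0% = plate median of DMSO wells and 100% = zero luminescence signal; higher percent means less beta-gal luminescence so fewer parasites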
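compound dosing = single 50 nL compound addition per well in DMSO | material = NIH/3T3 host cells with β-galactosidase reporter T. cruzi | input = 5,000 host fibroblasts per well | timing = ≥90 h infection period, 3 h prior cell attachment | read-out basis = percent inhibition of parasite-derived β-gal signal | detection = GalScreen β-gal luminescence, detergent lysis, 60 min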
Mdm2-MdmX inh = inhibitors of human Mdm2/MdmX interaction | O15151+Q00987 | SaOS-2 split-luciferase Mdm2/MdmX complementation, luminescence | 330,000 tested, 3% active | AID 485346 | inhibition, % at 8 µM;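 active = inhibition of at least 50% at 8 µM in the primary screen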
NLRP3 yeast inh = blocks the NALP3 inflammasome reconstituted in yeast; 330,000 tested, 0.39% active; inhibition, % at 10 µM; AID 2825; Yeast reconstituted NLRP3/ASC/caspase-1, beta-gal luminescence, 24 h;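 active = inhibition of 50% or more; inactive = inhibition below 50%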;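 note: plate controls were induced DMSO wells for no effect and uninduced yeast grown without galactose for full effect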
NALP3 confirm = NALP3 inhibition confirmation in yeast; shares compounds with NLRP3 yeast inh; 1,300 tested, 81% active; inhibition, % at 10 µM; yeast expressing human NALP3, luminescence; in the data active = inhibition above about 48%
Casp1-ASC yeast = caspase-1-ASC yeast counter-screen hit | shares compounds with NLRP3 yeast inh | yeast expressing Caspase-1-ASC, luminescence counter screen | inhibition, % at 10 µM | 1,000 tested, 66% active | AID 488784
NALP3 retest = confirmation retest of NALP3 inhibitors in yeast; inhibition, % at 10 µM; yeast expressing human NALP3, luminescence read-out; AID 488794; shares compounds with NLRP3 yeast inh; 1,000 tested, 53% active
Mdm2-MdmX conf = human Mdm2/MdmX binding inhibition, confirmed | shares compounds with Mdm2-MdmX inh | luminescent assay | inhibition, % at 8 µM | 10,000 tested, 55% active; in the data active = inhibition above about 40%
Full FLuc ctr = full-length luciferase inhibition in Mdm2/MdmX counter-screen; shares compounds with Mdm2-MdmX inh; SaOS-2 full-length luciferase counterscreen, luminescence; inhibition, % at 8 µM; 6,200 tested, 77% active;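 active = mean inhibition at 8 µM reaching about 37%, which flags the compound as non-specific, limit read from the data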;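 note: p53-null SaOS-2 cells with luciferase driven by a doxycycline-inducible promoter; compound on cells about two nights before reading with doxycycline added after day one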
Numbers without * were called inactive; x = no result shown. Cut-off read from the data, not from the text of the source, unless noted: active = inhibition above about 50%; inactive = the rest.

SMILES | Beta apoptosis | Calb FLC | CSC inhib | T cruzi repl | Mdm2-MdmX inh | NLRP3 yeast inh | Mdm2-MdmX conf | Full FLuc ctr | others
C=C1C(=O)O[C@@H]2C[C@@H](C)[C@@H]3C4OC4C(=O)[C@@]3(C)[C@@H](O)[C@H]12 (stereo not given in full) | 104.5* | 76.8* | 75.2* | 45.9 | 100.6* | 17.3 | 99.8* | 4.9
CCCCn1c(=O)c(C(=O)Nc2ncccc2C)c(O)c2ccccc21 | -9.2 | -4.5 | 8.3 | 6.6 | 25.9 | 17.9 | x | x
CCOC(=O)C1(c2ccccc2)CCN(CCC(=O)Nc2ccc(C(=O)OC)cc2)CC1 | -1.8 | x | x | x | 17.0 | 13.2 | x | x
Cc1cccc(C#N)c1 | -4.1 | x | -8.0 | x | 8.4 | -1.3 | x | x
Cc1cccc(N2C(=O)NC(=O)/C(=C\c3cccn3-c3ccc(Cl)cc3)C2=O)c1 | 12.2 | -19.2 | 3.8 | -7.9 | 72.8* | 10.9 | 39.8 | 69.2*
CCCCCCCCc1ccc(O)cc1 | 0.7 | x | 73.7 | x | -3.3 | 15.0 | x | x
COC(=O)C1=C(c2ccccc2)C[C@@H]2CC[C@H]1N2C(=O)NC(C)C | -11.3 | -17.4 | -19.0 | -11.0 | 11.8 | 27.9 | x | x
CC1(c2ccc(Cl)cc2Cl)OCC(Cn2cncn2)O1 (stereo not given) | 4.6 | 2.0 | -12.5 | -25.8 | -13.4 | 6.0 | x | x
CNc1ccc2oc(C[C@H]3O[C@@]4(CC[C@H]3C)O[C@H]([C@H](C)C(=O)c3ccc[nH]3)[C@H](C)C[C@H]4C)nc2c1C(=O)O | 108.5* | x | 106.3* | 27.5 | 100.4* | 21.5 | 98.2* | 52.5*
CCN(CC)c1ccc(CNCCc2ccccc2F)cc1 | 6.2 | -27.0 | 48.3 | 43.9 | 54.4* | 25.6 | 47.8* | 61.3*
CCOC(=O)C1(c2ccccc2)CCN(CCC(=O)Nc2cccc(Br)c2)CC1 | x | x | x | x | 54.2* | 24.5 | 39.4 | 76.6*
COC(=O)C1=C(c2ccc(C(C)=O)cc2)C[C@@H]2CC[C@H]1N2C(=O)NCCO | -0.8 | x | -18.1 | x | 13.2 | 6.1 | x | x
CC(=O)O[C@@H]1/C=C/[C@](C)(O)C[C@@H](C)C/C=C/[C@H]2[C@H](O)C(C)=C(C)[C@H]3[C@H](Cc4ccccc4)NC(=O)[C@@]123 | 7.5 | 0.9 | 3.7 | 27.5 | 72.1* | 13.9 | 74.0* | 49.5*
O=C1NC(=O)C(CCc2ccncc2)(Cc2cccc(Cl)c2Cl)C(=O)N1c1ccc(Br)cc1 (stereo not given) | -1.5 | 54.3 | 65.8 | -26.1 | 57.7* | 6.8 | 54.4* | 42.7*
CCOC(=O)c1nc2ccccc2c(=O)n1-c1ccc(C)cc1C | 2.1 | 12.1 | 0.2 | -16.0 | -4.0 | 18.8 | x | x
COc1ccc(C(=O)C2CCCN(Cc3ccc(F)cc3F)C2)cc1F (stereo not given) | -13.0 | -1.7 | -0.3 | 4.1 | 4.9 | 22.1 | x | x
COC(=O)c1ccccc1-n1c(C)nc2ccccc2c1=O | -5.6 | x | -13.7 | x | 17.1 | 11.1 | x | x
CCOC(=O)C1(c2ccccc2)CCN(CCC(C#N)(c2ccccc2)c2ccccc2)CC1 | x | 11.2 | 29.4 | 40.3 | 63.4* | 5.8 | 32.0 | x
O=c1c2ccccc2[se]n1-c1ccccc1 | x | x | x | -25.6 | 59.1* | -7.0 | 15.4 | x
COc1ccc(/C=C/C(=O)c2c(O)n(CCC3=CCCCC3)c(=O)[nH]c2=O)cc1 | -5.4 | -1.8 | 119.5* | -7.8 | 53.2* | 2.4 | 26.5 | x
COC(=O)c1cn(C(=O)c2cccc3ccccc23)c2ccccc12 | 32.1 | 3.0 | 62.2 | -37.8 | 64.3* | 15.0 | 55.6* | 53.4*
COc1ccc(CNC(C)Cc2cccs2)cc1 (stereo not given) | -9.1 | 12.7 | -17.8 | -3.5 | -16.4 | -14.9 | x | x
Cc1cc(C)cc(N2C(=O)NC(=O)/C(=C/c3cccn3-c3ccc(Cl)cc3)C2=O)c1 | -6.7 | -3.7 | 75.4* | -20.7 | 66.0* | 3.0 | 17.3 | x
CCCC[C@@H](C)C[C@@H](C)C(=O)N(C)[C@@H](CC(C)C)C(=O)N[C@H](C(=O)N(C)[C@H](C(=O)N1C[C@@H](O)C[C@H]1C(=O)N1C(=O)C=C[C@@H]1C)C(C)C)C(C)OC(C)=O (stereo not given in full) | x | x | x | x | 94.7* | 5.4 | 97.3* | 55.4*
CN1CCN(c2ccc(S(C)(=O)=O)cc2[N+](=O)[O-])CC1 | -2.6 | -13.3 | 10.0 | 6.1 | -16.0 | 16.0 | x | x
SMILES | Beta apoptosis | Calb FLC | CSC inhib | T cruzi repl | Mdm2-MdmX inh | NLRP3 yeast inh | Mdm2-MdmX conf | Full FLuc ctr | others
CCn1nc(-c2ccccc2)nc2c(=O)n(C)c(=O)nc1-2 | 107.5* | 89.5* | -6.0 | 21.7 | 73.8* | 61.5* | 72.8* | 23.3 | NALP3 confirm=85.8*;Casp1-ASC yeast=93.9*;NALP3 retest=87.5*
O=C(COc1ccc(Cl)cc1)N(c1ccc(Cl)cc1)C1CN2CCC1CC2 (stereo not given) | 2.4 | 8.6 | 8.0 | 24.8 | 51.4* | 13.9 | 38.9 | 74.9*
CCCCn1c(O)c(C(=O)/C=C/c2ccc3c(c2)OCO3)c(=O)[nH]c1=O | x | 0.4 | -5.9 | -17.3 | 9.4 | 11.3 | x | x
C=C(C=O)C[C@@H]1C[C@H](O)C2OC3C[C@]4(C)OC5/C=C\CC6OC7C(CC=CCC6OC5CCCC4OC3CC2O1)OC1CC2OC3CC(=O)OC3C[C@@H](C)C[C@@]2(C)OC1C[C@@H]7C (stereo not given in full) | 124.2* | 11.7 | 103.9* | 33.2 | 99.8* | 24.3 | 95.3* | 0.4
COc1ccccc1C1C([N+](=O)[O-])=C(N)Oc2c1c(=O)oc1ccccc21 (stereo not given) | -0.9 | 0.6 | -6.6 | -0.5 | -7.0 | 4.5 | x | x
CCn1c(O)c(C=Nc2ccc(S(N)(=O)=O)cc2)c(=O)n(CC)c1=S | -16.1 | -4.7 | 10.4 | -7.6 | 33.8 | 7.4 | x | x
CC(C)(C)c1ccc(O)c(N=Cc2c(O)ccc3ccccc23)c1 | x | -4.2 | 30.5 | 19.1 | 50.2* | 25.0 | 17.6 | x
CCn1c(=O)cc(SCC(=O)N2CCC3(CC2)OCCO3)c2ccccc21 | -0.5 | 0.8 | -0.5 | 10.4 | 53.0* | -0.4 | 38.6 | x
